Assay results published in ChEMBL document CHEMBL1139864, “Chemical insights in the concept of hybrid drugs: the antitumor effect of nitric oxide-donating aspirin involves a quinone methide but not nitric oxide nor aspirin” (J Med Chem, 2007).
The source made the active and inactive calls. The rule behind the calls is not given here.

Tests used:
Type in all cases: functional, cell-based
[1] = system: HT-29; assay: Apoptosis induction in human HT29 cells after 24 hrs; settings: HT-29, 24 h
Method in brief: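 HT29 cells seeded at 25 000/well and attached 24 h, then exposed for 24 h at 37 C to compound (0-1000 M, added from DMSO; final DMSO 0.5%, 1.0% at 600 µM). Cells harvested, stained with PI, and 10 000 events counted by flow cytometry. PI-negative cells scored as living and EC50 fitted from the curves. Mean of 3-4 independent experiments.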

[2] = system: SW480; assay: Inhibition of serum-induced expression of cyclin D in human SW480 cells after 5 hrs
Method in brief: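 SW480 cells starved of serum overnight, then stimulated with serum for 5 h with or without a range of compound concentrations. Cyclin D1 level read by Western blot.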

[3] = system: HT-29; assay: Effect on cell death in HT29 cells pretreated with GSH synthesis inhibitor BSO; settings: Homo sapiens
Method in brief: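 HT29 cells seeded 25 000/well, attached 24 h; 200 µM BSO for 4 h at 37 C, washed, then medium with or without EtGSH (10 mM) 3 h, washed. Then compound in DMSO (final 0.5%) for 24 h at 37 C; cells harvested, stained with PI, 10 000 events by flow cytometry; PI-negative cells counted as living. Mean of four independent experiments, standard deviations.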

[4] = system: HT-29; assay: Induction of PARP cleavage in human HT29 cells after 8 hrs
Method in brief: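 HT29 cells incubated 8 h with a range of compound concentrations. The 116 kDa PARP cleavage was detected by Western blot.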

[5] = system: HT-29; assay: Induction of DNA fragmentation in human HT29 cells after 48 hrs by Nicoletti assay
Method in brief: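 HT29 cells seeded 25 000/well, attached 24 h, then treated with compound for 48 h. Trypsinized, resuspended in Nicoletti buffer (0.1% Tx-100, 0.1% Na citrate, 50 g/mL PI), held overnight at 4 C. DNA content of nuclei measured by FACS to assess fragmentation.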

SMILES: CC(=O)Oc1ccccc1C(=O)Oc1cccc(CO[N+](=O)[O-])c1 [NCX-4016]
- EC50 [1]: 1000 µM
- Activity [2]: inactive

SMILES: CC(=O)Oc1ccccc1C(=O)Oc1cccc(CO)c1
- EC50 [1]: > 1000 µM

SMILES: CC(=O)Oc1ccc(CCl)cc1
- Activity [3]: Active
- EC50 [1]: 8.7 µM
- Activity [4]: Active
- Activity [5]: Active
- Activity [2]: Active

SMILES: CC(=O)Oc1ccccc1C(=O)Oc1ccc(CO[N+](=O)[O-])cc1
- Activity [3]: Active
- EC50 [1]: 107 µM
- Activity [4]: Active
- Activity [5]: Active
- Activity [2]: Active

SMILES: CC(=O)Oc1ccc(CO[N+](=O)[O-])cc1
- EC50 [1]: 9.3 µM
- Activity [4]: Active
- Activity [2]: Active

SMILES: CC(=O)Oc1ccccc1C(=O)Oc1ccc(CCl)cc1
- EC50 [1]: 40.1 µM
- Activity [4]: Active
- Activity [2]: Active

SMILES: CC(=O)N[C@@H](C(=O)O)C(C)(C)SN=O
- EC50 [1]: > 1000 µM

SMILES: CC(=O)Oc1ccccc1C(=O)O [ASPIRIN]
- EC50 [1]: > 1000 µM
